Peptide text beside a SMILES is read from it. * marks the point of attachment. Doxorubicin(3'-N) = COc1cccc2c1C(=O)c1c(O)c3c(c(O)c1C2=O)C[C@@](O)(C(=O)CO)C[C@@H]3O[C@H]1C[C@H](N*)[C@H](O)[C@H](C)O1; Phosphonoacetyl = O=C(CP(=O)(O)O)*
Experiments:
[1] = Tissue distribution and pharmacokinetics in E0771 tumor-bearing mice; type: in vivo, mouse; settings: for t 1/2α / C max / AUC / Cmax / t max / t 1/2β: label = analyte
patients = settings: cited from earlier work
E0771 cells = assay: In vitro 2D cytotoxicity; type: cell-based; settings: Mus musculus, E0771, 72 h
LS 174T cells = assay: In vitro 2D cytotoxicity; type: cell-based; settings: Homo sapiens, LS174T, 72 h
MDA-MB-468 cells = assay: In vitro 2D cytotoxicity; type: cell-based; settings: Homo sapiens, MDA-MB-468, 72 h
Acute toxicity = type: in vivo, mouse; settings: mouse, in vivo
[2] = system: human myeloid progenitors; assay: In vitro hematotoxicity, colony growth; type: cell-based
Summary of the method: (§1)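 Human erythroid and myeloid progenitors grown in MethoCult GF H84434 with continuous exposure to the test compound for 14 days. Progenitor proliferation was scored as colony growth and dose–response curves were fitted to give IC50.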

[3] = system: human erythroid progenitors; assay: In vitro hematotoxicity, colony growth; type: cell-based
Summary of the method: as §1

[4] = system: C57BL6 mice (bone marrow repopulation); assay: In vivo hematotoxicity, bone marrow transplantation from treated donors; parameters: species or system mouse; settings: for survival of mice receiving BM from treated donors: day 41 post-transplantation, donors 58 mg/kg/week Dox or 1,026 mg/kg/week PhAc-ALGP-Dox
Summary of the method: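 Donor C57BL6 mice received the test compound (1,026 mg/kg/week) or doxorubicin (58 mg/kg/week) by intraperitoneal osmotic minipump for 7 days. Blood and bone marrow were collected 2 days later. Blood counts used a haematology analyser, and subpopulations were analysed by FACS (CTL = CD3+ CD8a+; B = CD45R+; CD4+; NK1.1+), n = 8. Bone marrow cells (1 × 10^7) were injected IV into 9.5 Gy-irradiated recipients, which were followed 41 days.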

[5] = system: human iPSCs-derived cardiomyocytes; assay: Impedance-based cardiotoxicity; type: cell-based
H9C2 rat cardiomyocytes = assay: In vitro cardiotoxicity; type: cell-based; settings: for cytotoxicity in differentiated cardiomyocytes: differentiated H9C2; for cytotoxicity in mitotic cells: mitotic H9C2, 16 hrs treatment, viability 72 hrs later
recombinant human CD10 = recombinant human CD10 (Homo sapiens, UniProt P08473); assay: Peptidase cleavage assay; type: biochemical; settings: after exposure to CD10, at 16 hours
recombinant human CD10, sequence (P08473 whole entry): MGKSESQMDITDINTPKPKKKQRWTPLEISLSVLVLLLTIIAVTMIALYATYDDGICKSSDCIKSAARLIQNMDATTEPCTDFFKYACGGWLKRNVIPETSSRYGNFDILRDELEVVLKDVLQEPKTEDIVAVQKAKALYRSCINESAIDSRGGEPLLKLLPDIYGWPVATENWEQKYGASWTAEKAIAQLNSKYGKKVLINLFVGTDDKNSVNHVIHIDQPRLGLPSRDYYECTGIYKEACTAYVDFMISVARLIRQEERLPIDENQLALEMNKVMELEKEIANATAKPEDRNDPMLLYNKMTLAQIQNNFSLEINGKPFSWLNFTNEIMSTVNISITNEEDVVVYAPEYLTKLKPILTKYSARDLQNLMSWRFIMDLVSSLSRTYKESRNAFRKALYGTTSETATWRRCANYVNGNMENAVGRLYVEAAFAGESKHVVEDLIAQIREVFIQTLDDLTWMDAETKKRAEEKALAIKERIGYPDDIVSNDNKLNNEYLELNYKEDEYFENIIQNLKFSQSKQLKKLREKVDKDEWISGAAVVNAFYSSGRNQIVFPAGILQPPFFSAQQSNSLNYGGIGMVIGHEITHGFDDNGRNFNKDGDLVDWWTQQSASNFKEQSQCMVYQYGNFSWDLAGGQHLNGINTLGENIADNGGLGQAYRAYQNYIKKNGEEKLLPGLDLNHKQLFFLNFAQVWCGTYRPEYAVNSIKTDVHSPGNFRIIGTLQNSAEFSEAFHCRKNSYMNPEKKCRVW
Summary of the method: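 Test compound (2 μM) in 150 mM NaCl, 50 mM Tris, 1% BSA, pH 7.5, at 37°C. Reaction started with recombinant human enzyme at equi-active levels (CD10 0.08, NLN 0.8, THOP1 0.1 μg/mL).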

[6] = Plasma pharmacokinetics after IV administration in healthy mice; type: in vivo, mouse
Summary of the method: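 Healthy mice (n = 5 per group) received a single IV dose of test compound at 849.5 mg/kg. A second set received equimolar doses: test compound 23.6 mg/kg versus doxorubicin 13.3 mg/kg. Plasma levels of prodrug, peptide-doxorubicin intermediates and free doxorubicin were followed over time and t1/2 was determined.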

[7] = Tissue imaging by MALDI-FTICR MSI in E0771 tumor-bearing mice; type: in vivo, mouse; settings: 849.5 mg/kg IV
Summary of the method: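 Female C57BL6 mice carried orthotopic E0771 tumors (1 × 10^6 cells in PBS injected into the mammary fat pad). Test compound was given IV at 849.5 mg/kg (reference doxorubicin 23 mg/kg). Whole-body and tumor sections were taken at 15 min, 24 h and 48 h and imaged by MALDI-FTICR MSI for free doxorubicin and metabolites, with H&E overlay.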

mice = assay: Acute toxicity; type: in vivo, mouse; settings: from LD50
[8] = MTD determination, weekly dosing; type: in vivo, mouse; settings: mouse, in vivo
Summary of the method: (§2)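 Female nu/nu NMRI mice, 6–8 weeks old, carried subcutaneous MDA-MB-468 xenografts (5 × 10^6 cells in PBS:Matrigel 1:1, right posterior flank). Healthy mice served alongside. Test compound was given weekly at 103, 206 or 309 mg/kg. Body weight, survival and tumor volume were monitored periodically during and after treatment, n = 5, mean ± SD.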

[9] = system: MDA-MB-468 tumor bearing mice; assay: MTD determination, weekly dosing; type: in vivo, mouse
Summary of the method: as §2

[10] = heart, IV Doxorubicin 92 μmol/kg
[11] = kidney, IV Doxorubicin 92 μmol/kg
[12] = liver, IV Doxorubicin 92 μmol/kg
[13] = plasma, IV Doxorubicin 92 μmol/kg
[14] = heart, IV PhAc-ALGP-Dox 92 μmol/kg
[15] = kidney, IV PhAc-ALGP-Dox 92 μmol/kg
[16] = liver, IV PhAc-ALGP-Dox 92 μmol/kg
[17] = plasma, IV PhAc-ALGP-Dox 92 μmol/kg
[18] = tumor, IV Doxorubicin 92 μmol/kg
[19] = tumor, IV PhAc-ALGP-Dox 92 μmol/kg

## COc1cccc2c1C(=O)c1c(O)c3c(c(O)c1C2=O)C[C@@](O)(C(=O)CO)C[C@@H]3O[C@H]1C[C@H](NC(=O)[C@H](CC(C)C)NC(=O)[C@H](C)NC(=O)[C@H](CC(C)C)NC(=O)CCNC(=O)CCC(=O)O)[C@H](O)[C@H](C)O1 [DTS-201, reference compound]
[1]; heart, IV DTS-201 92 μmol/kg
  t 1/2α: 0.2
[1]; kidney, IV DTS-201 92 μmol/kg
  t 1/2α: 0.4
[1]; liver, IV DTS-201 92 μmol/kg
  t 1/2α: 0.6
[1]; plasma, IV DTS-201 92 μmol/kg
  t 1/2α: 0.25
[1]; tumor, IV DTS-201 92 μmol/kg
  t 1/2α: 0.4
patients
  tolerated dose relative to the standard dose of Dox: 3.75 fold
patients; clinical trial
  well tolerated dose in patients: up to 400 mg/m^2

## COc1cccc2c1C(=O)c1c(O)c3c(c(O)c1C2=O)C[C@@](O)(C(=O)CO)C[C@@H]3O[C@H]1C[C@H](N)[C@H](O)[C@H](C)O1 [Dox, Doxorubicin, reference compound]
E0771 cells
  IC50: 20 nM
LS 174T cells
  IC50: 20 nM
MDA-MB-468 cells
  IC50: 110 nM
[1]; [10]
  t 1/2α: 5.6
[1]; [11]
  t 1/2α: 2.7
[1]; [12]
  t 1/2α: 2.1
[1]; mouse, tumor, intravenous, 53.4 mg/kg
  concentration at 72 hours: 7300 nM
[1]; [13]
  t 1/2α: 0.2
Acute toxicity
  LD50: 17 mg/kg
[2]
  IC50: 10 nM
[3]
  IC50: 20 nM
[4]
  survival of mice receiving BM from treated donors: 30%
[5]; by 72 hours
  cardiotoxicity (cellular impedance): 100%
H9C2 rat cardiomyocytes
  cytotoxicity in differentiated cardiomyocytes: nanomolar potency
  cytotoxicity in mitotic cells: nanomolar potency

## COc1cccc2c1C(=O)c1c(O)c3c(c(O)c1C2=O)C[C@@](O)([C@@H](O)CO)C[C@@H]3O[C@H]1C[C@H](N)[C@H](O)[C@H](C)O1 [DoxOL, Doxorubicinol]
[1]; heart, IV DTS-201 92 μmol/kg
  C max: <LoQ
[1]; [10]
  AUC: 54
  Cmax: 860 nM
  t 1/2α: 47
  t max: 240
[1]; [14]
  C max: <LoQ
[1]; kidney, IV DTS-201 92 μmol/kg
  AUC: 49.7
  Cmax: 1480 nM
  t 1/2β: 27.1
  t max: 240
[1]; [11]
  AUC: 168
  Cmax: 6800 nM
  t 1/2α: 2.5
  t 1/2β: 49
  t max: 30
[1]; [15]
  AUC: 20.8
  Cmax: 1960 nM
  t 1/2α: 1
  t 1/2β: 19.7
  t max: 30
[1]; liver, IV DTS-201 92 μmol/kg
  AUC: 30.8
  Cmax: 670 nM
  t 1/2β: 33.4
  t max: 120
[1]; [12]
  AUC: 104
  Cmax: 6000 nM
  t 1/2α: 2.2
  t 1/2β: 33.3
[1]; [16]
  AUC: 10.6
  Cmax: 440 nM
  t 1/2β: 21.7
  t max: 240
[1]; plasma, IV DTS-201 92 μmol/kg
  C max: <LoQ
[1]; [13]
  C max: <LoQ
[1]; [17]
  C max: <LoQ
[1]; tumor, IV DTS-201 92 μmol/kg
  C max: <LoQ
[1]; [18]
  AUC: 8
  Cmax: 120 nM
  t max: 2,880
[1]; [19]
  C max: <LoQ

## COc1cccc2c1C(=O)c1c(O)c3c(c(O)c1C2=O)C[C@@](O)(C(=O)CO)C[C@@H]3O[C@H]1C[C@H](NC(=O)[C@@H]2CCCN2C(=O)CN)[C@H](O)[C@H](C)O1 [GP-Dox]
[1]; [14]
  t 1/2α: 0.3
[1]; [15]
  t 1/2α: 0.2
[1]; [16]
  t 1/2α: 1.4
[1]; [17]
  t 1/2α: 0.2
[1]; [19]
  t 1/2α: 0.5

## COc1cccc2c1C(=O)c1c(O)c3c(c(O)c1C2=O)C[C@@](O)(C(=O)CO)C[C@@H]3O[C@H]1C[C@H](NC(=O)[C@@H]2CCCN2C(=O)CNC(=O)[C@@H](N)CC(C)C)[C@H](O)[C@H](C)O1 [LGP-Dox]
Recombinant human CD10
  amount of LGP-Dox detected from PhAc-ALGP-Dox: 2.65%
[1]; [15]
  t 1/2α: 0.1
[1]; [17]
  t 1/2α: 0.15

## COc1cccc2c1C(=O)c1c(O)c3c(c(O)c1C2=O)C[C@@](O)(C(=O)CO)C[C@@H]3O[C@H]1C[C@H](NC(=O)[C@@H]2CCCN2C(=O)CNC(=O)[C@H](CC(C)C)NC(=O)[C@H](C)NC(=O)CP(=O)(O)O)[C@H](O)[C@H](C)O1 [PhAc-ALGP-Dox] (Phosphonoacetyl-ALGP-{Doxorubicin(3'-N)})
[6]; 849.5 mg/kg PhAc-ALGP-Dox, molar concentration 36-fold higher
  increase of exposure to free Dox compared with administration of Dox (13.3 mg/kg): 1.9 fold
[6]; equimolar doses, PhAc-ALGP-Dox 23.6 mg/kg vs Dox 13.3 mg/kg
  free Dox lower than after Dox: 19 fold
[6]; mouse, in vivo, iv, 849.5 mg/kg
  half-life: 6.5 to 8.5 min
[1]; [14]
  t 1/2α: 0.17
[1]; in vivo
  greater retention of Dox in the tumor microenvironment compared with the parental drug: 5 fold
[1]; [15]
  t 1/2α: 0.1
[1]; [16]
  t 1/2α: 0.7
[1]; [17]
  t 1/2α: 0.21
[1]; plasma, PhAc-ALGP-Dox 94.4 mg/kg vs Dox 53.4 mg/kg
  free Dox exposure lower than after equimolar dosage of Dox: 15 fold
[1]; [19]
  t 1/2α: 0.3
[1]; tumor, PhAc-ALGP-Dox 94.4 mg/kg vs Dox 53.4 mg/kg
  intratumoral free Dox concentration lower than after equimolar Dox: 2.8 fold
[7]
  time for which presence of free Dox in tumor remained stable: ≥ 48 h
Acute toxicity
  LD50: 780 mg/kg
mice
  times more payload that can be administered than Dox: 27 times
[4]; 1,026 mg/kg/week via osmotic minipumps, 7 days
  reduction of circulating cytotoxic T lymphocytes (CTL) in donor mice: 15%
[4]
  survival of mice receiving BM from treated donors: 80%
[5]; cellular impedance, up to 72 h
  concentrations at which alterations were induced: > 5000 nM
H9C2 rat cardiomyocytes
  cytotoxicity in differentiated cardiomyocytes: essentially resilient
  cytotoxicity in mitotic cells: considerably less affected
[8]
  MTD at 672 h: 154 mg/kg
[9]; every weeks × 4
  highest tolerated dose as Dox equivalent: 87 mg/kg Dox equivalent
[9]; in vivo
  higher tolerability compared with the parental drug: 10 fold
[9]; tumor bearing mice, four cycles of 206 mg/kg weekly, mild but reversible
  body weight loss: 15%

Source: article PMC9377749 (Molecular Cancer Therapeutics, 2022)
